This is a sample that favours compounds with a hit; in the whole collection about 4.6% have one here.
Wee1 degr inh: Wee1 degradation inhibitors, primary screen, cell-based, HeLa, Wee1K328M-luciferase, luminescence; Wee1-like protein kinase (Homo sapiens), P30291; HeLa Luc-Wee1K328M stability; 100% = proteasome inhibitor MG132 effect; reporter increase, % at 5 µM; 220,000 compounds, 1.2% hits;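 active = activation above the mean of all tested compounds plus 3 SD, set per screening run, cut at about 8.8% in these data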;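 note: cells exposed to compound for 20 h before luminescence read; 0% = DMSO alone and 100% = MG132 at 30 µM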
STAT1 act: STAT1 signaling activators, primary screen, cell-based, HTS, luciferase reporter. 200,000 compounds, 2.6% hits. AID 932, 2007. NIH 3T3 STAT1-luciferase reporter, IFN-gamma, luminescence; 100% = IFN-gamma alone, no compound. activation (% of control), % at 5.5 µM;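 active = activation above the screen-wide mean activation plus 3 SD, cut at about 130% in these data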;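 note: raw ratio to IFN-gamma control signal so 100% means no change and 0% no light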
MDM2 E3 inh: MDM2-luciferase reporter signal enhancers, primary screen, MDM2 E3 ligase inhibitor project, cell-based, luminescence, 1536-well; E3 ubiquitin-protein ligase Mdm2 (Homo sapiens), Q00987; AID 1230, 2008; 210,000 compounds, 0.11% hits; signal enhancement, % at 5 µM; cell-based MDM2 ubiquitination luciferase reporter, 2 h; 0 = plate control, 100 = twice control, blank-subtracted;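 active = signal enhancement of 30% or more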;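 note: luminescence tracks abundance of the self-degrading MDM2-luciferase fusion protein; higher signal means inhibition of MDM2 E3 ligase activity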
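Test system: stable mammalian line carrying autodegrading MDM2–luciferase fusion reporter; quantity: 2000 cells in each well; times: 4 h cell settling then 2 h compound exposure, 37 °C; detection: luminescence with SteadyLite reagent, 15 min at room temperature; evaluation: percent signal gain over controls, blank-subtracted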
APP 5'UTR act: activators of APP 5'UTR luciferase reporter, primary screen, SH-SY5Y cells. 190,000 compounds, 1% hits. activation, % at 2 µM. AID 1276, 2008. SH-SY5Y APP 5'UTR luciferase reporter, luminescence; zero percent = DMSO vehicle wells;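 active = activation above a set limit, based on mean plus 3 SD of controls, cut at about 140% in these data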
p97 ATPase inh: inhibitors of human p97 ATPase, primary screen, biochemical | inhibition, % at 8 µM | recombinant p97 ATPase, Kinase-Glo ATP luminescence, 3 h | 220,000 compounds, 0.42% hits | Transitional endoplasmic reticulum ATPase (Homo sapiens), P55072; in the data active = inhibition above about 15%;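 note: 0% = DMSO vehicle and 100% = wells lacking enzyme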
Target sequence (P55072 whole entry, looked up): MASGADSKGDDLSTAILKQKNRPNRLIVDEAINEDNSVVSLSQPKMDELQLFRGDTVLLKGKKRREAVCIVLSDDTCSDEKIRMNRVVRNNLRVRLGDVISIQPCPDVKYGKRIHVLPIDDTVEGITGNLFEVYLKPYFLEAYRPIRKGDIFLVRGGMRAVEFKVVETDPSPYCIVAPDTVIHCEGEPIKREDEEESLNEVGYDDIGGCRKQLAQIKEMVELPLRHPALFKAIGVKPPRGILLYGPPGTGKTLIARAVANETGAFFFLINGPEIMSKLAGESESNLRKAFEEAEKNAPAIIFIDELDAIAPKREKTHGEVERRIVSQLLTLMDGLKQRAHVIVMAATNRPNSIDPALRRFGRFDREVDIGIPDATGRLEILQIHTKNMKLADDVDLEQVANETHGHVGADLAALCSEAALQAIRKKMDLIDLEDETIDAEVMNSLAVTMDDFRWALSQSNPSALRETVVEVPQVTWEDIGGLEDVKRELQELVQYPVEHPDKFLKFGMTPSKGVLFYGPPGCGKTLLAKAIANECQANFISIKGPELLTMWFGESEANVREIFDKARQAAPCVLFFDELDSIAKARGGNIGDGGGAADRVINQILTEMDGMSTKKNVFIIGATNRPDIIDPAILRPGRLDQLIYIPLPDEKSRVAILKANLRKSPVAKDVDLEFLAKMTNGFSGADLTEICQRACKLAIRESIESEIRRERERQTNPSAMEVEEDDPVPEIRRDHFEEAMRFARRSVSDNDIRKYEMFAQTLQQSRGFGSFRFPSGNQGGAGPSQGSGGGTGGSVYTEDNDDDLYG
NF-kB neuron act: activators of NF-kB expression in neurons, primary screen, cell-based, HTS. fold change at 12.5 µM. AID 1239, 2008. 190,000 compounds, 1.6% hits. human neuronal cells, NF-kB reporter expression; stronger effect = higher value; in the data active = fold change above about 3.3
Active calls of the source: *; x = no result shown.

SMILES	Wee1 degr inh	STAT1 act	MDM2 E3 inh	APP 5'UTR act	p97 ATPase inh	NF-kB neuron act
COC(=O)C(O)(c1ccc(NC(=S)NC(=O)c2ccc(Cl)cc2Cl)cc1)C(F)(F)F (stereo not given)	-1.8	102.0	-10.9	14.6	-3.8	1.35
COC(=O)C(O)(c1ccc(NC(=O)NC2CCCCC2)cc1)C(F)(F)F (stereo not given)	3.0	144.5*	-14.2	35.5	1.9	1.16
C=CCSc1nc2c(c(-c3ccsc3)c1C#N)CN(C)CC2	-0.5	x	-7.8	x	1.0	x
c1ccc2c(CN3CCN(C4CCCCC4)CC3)c[nH]c2c1	10.7*	85.7	-7.2	-6.2	7.0	0.95
CN(C)C(=O)Oc1ccc(-c2cn3cc(Cl)ccc3n2)cc1	2.3	141.4*	-57.6	166.8*	-31.8	6.84*
CCOC(=O)c1c(-n2c(C)cc(C=C3C(=O)NC(=S)NC3=O)c2C)sc2c1CCCC2	-2.2	94.5	9.5	-0.1	0.9	5.57*
CC1CCN(CC(=O)c2ccc3c(c2)OCCO3)CC1	-0.3	138.8*	-4.0	146.4*	6.4	1.1
CC(C)N1C(=O)/C(=C/C=C/c2ccco2)C(=O)N(Cc2ccco2)C1=O	-3.4	88.4	13.3	14.4	-4.0	1.84
O=C(CN1CC=C(c2ccccc2)CC1)Nc1cc(Cl)ccc1Cl	1.0	98.4	14.7	-0.9	4.3	1.06
O=c1c2ccccc2nc(Cc2cccc([N+](=O)[O-])c2)n1-c1ccc(O)cc1	-1.6	x	-8.4	x	-3.4	x
O=C1NC(=O)N(Cc2ccco2)C(=O)/C1=C/c1ccc(-c2cccc([N+](=O)[O-])c2)o1	-2.1	100.0	-17.5	-8.5	15.5*	1.31
O=C(Nc1ccc2ccccc2c1)c1nn(C23CC4CC(CC(C4)C2)C3)cc1Br	-1.7	91.0	-19.4	14.2	-6.8	1
C=C1C(=O)O[C@@H]2C[C@@H](C)[C@@H]3C=CC(=O)[C@@]3(C)[C@@H](O)[C@H]12	x	x	53.0*	x	x	x
CCN1CCN(Cc2ccc(OC(F)(F)F)cc2)CC1	5.5	97.7	-3.1	11.6	-5.8	1.1
C[C@@H]1C[C@H]2OC(=O)C3(CO3)[C@H]2[C@H](O)[C@]2(C)C(=O)C3OC3[C@@H]12 (stereo not given in full)	x	x	-7.4	x	x	x
COc1ccc(-c2cc(=O)c3c(OC)c(OC)c(OC)cc3o2)cc1	9.3*	104.5	-13.9	1.8	1.5	0.82
CCCCCCOc1ccc(CN2CCN(CC)CC2)cc1	1.1	104.8	-32.0	144.8*	-2.5	1.13
CC(C)CCOC(=O)c1c(N)n(CC2CCCO2)c2nc3ccccc3nc12 (stereo not given)	10.2*	100.2	-6.8	7.6	2.5	0.59
COc1ccc(N2C(=O)/C(=C/C=C/c3ccccc3[N+](=O)[O-])C(=O)NC2=S)cc1	-3.0	100.8	-18.8	11.0	5.1	1.33
CC1CCCN(CC(=O)c2ccc(Cl)c(Cl)c2)C1 (stereo not given)	1.8	105.1	-7.6	-33.1	5.0	0.95
COc1ccc(-c2nc3ccccc3c(=O)o2)cc1	-3.2	107.1	-4.9	18.6	0.3	2.19
O=C1NC(=S)N(Cc2ccco2)C(=O)/C1=C\c1cccs1	-3.1	103.0	-6.4	10.1	40.8*	0.96
Cc1ccc(S(=O)(=O)N2CCCCC2)cc1NC(=O)CN1CC=C(c2ccccc2)CC1	9.2*	92.8	-15.7	11.6	-2.6	0.78
Cc1nc(Cl)sc1C(=O)Nc1ccc2ccccc2c1	2.1	134.2*	-20.4	94.0	-1.3	5.48*
CCOC(=O)C1=C(NC(=S)NC(=O)c2ccccc2)c2ccccc2CC12CCCC2	3.1	105.6	-11.8	-3.4	-1.8	0.44
SMILES	Wee1 degr inh	STAT1 act	MDM2 E3 inh	APP 5'UTR act	p97 ATPase inh	NF-kB neuron act
CC(=O)Nc1ccccc1C(=O)OCC(=O)c1ccccc1Cl	-3.9	120.2	10.2	46.6	-0.9	1.78
C/C1=C\[C@@H](C)C/C=C/[C@H]2[C@@H]3O[C@]3(C)[C@@H](C)[C@H]3[C@H](Cc4c[nH]c5ccccc45)NC(=O)[C@]32C(=O)/C=C/C(=O)[C@@H]1O	-0.9	86.0	33.4*	-83.8	4.8	0.19
CC(=O)Nc1ccccc1C(=O)OCc1ccccc1F	4.9	145.2*	-6.9	2.8	-2.2	0.99
CCN1C(=O)C(=C/C=C/c2ccco2)C(=O)N(CC)C1=S	-1.5	85.6	47.0*	5.1	6.3	1.05
O=c1cccc2n1CC1CC2CN(S(=O)(=O)c2ccc(F)cc2)C1 (stereo not given)	-3.0	101.1	-8.1	13.4	2.8	1.08
CC1=CC2/C=C(\C)CCC(O)C(O)/C=C/C(=O)C23C(=O)NC(CC(C)C)C3C1C (stereo not given)	-2.5	109.3	4.1	-45.1	3.1	0.11
N/C(=N\[N+](=O)[O-])NCCCC(NC(=O)CNC(=O)c1ccccc1)C(=O)O (stereo not given)	-0.7	102.6	-16.6	-32.1	1.8	1
O=C(Nc1ccc2ccccc2c1)N1C[C@H]2C[C@@H](C1)c1cccc(=O)n1C2	-2.6	x	-0.3	x	5.7	x
CCOP(=O)(Cc1cc(C(=O)CC)c(C)o1)OCC	5.4	x	4.2	x	4.6	x
CC(C)CN(C(=O)CN1CC=C(c2ccccc2)CC1)c1c(N)n(CC(C)C)c(=O)[nH]c1=O	6.7	94.0	-6.2	11.1	-1.1	1.01
O=C(O)c1nonc1-c1nonc1C(=O)O	17.9*	94.7	-0.4	14.5	0.9	1.21
CC(C)CCn1c(N)c(C(=O)OCC2CCCO2)c2nc3ccccc3nc21 (stereo not given)	0.0	94.8	-13.5	9.0	-3.6	0.52
Cc1ccccc1N1C(=O)NC(=O)/C(=C\c2ccc3c(c2)CCCN3Cc2ccccc2)C1=O	-2.6	100.6	0.2	7.9	1.7	0.97
CCC1(C(=O)c2ccccc2)C2c3ccccc3OC(=O)C21C(C)=O (stereo not given)	-0.6	x	-5.2	x	-3.0	x
O=C1NC(=S)NC(=O)C1=Cc1ccc2c(c1)CCN2CCCCl	-2.7	x	-5.4	x	17.9*	x
CC1(C)CN=C(Nc2nc3ccccc3s2)S1	4.0	135.9*	-20.8	125.8	-5.9	4.73*
CN(C)C(=O)Oc1ccc(-c2cn3cc(C(F)(F)F)ccc3n2)cc1	-2.5	138.2*	12.7	30.6	-0.4	2.21
O=C1C2CCN(CC2)C1Cc1ccc(OCc2ccccc2)cc1 (stereo not given)	-0.5	96.2	-21.9	5.5	0.8	1.09
